In ChEMBL document CHEMBL3286095, “Synthesis and antiparasitic activity of new bis-arylimidamides: DB766 analogs modified in the terminal groups” (Eur J Med Chem, 2014):

Tests used:
[1] = Selectivity index, ratio of IC50 for rat L6 cells to IC50 for Leishmania amazonensis; assay type: toxicity, cell-based; conditions: read-out: Ratio IC50
Summary of the method: (§1)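 SI is the IC50 in cultured L6 rat myoblasts (3-day drug exposure, Alamar blue viability) divided by the parasite IC50. Parasite assays used serial dilutions at 37°C. T. cruzi: intracellular, 4 days, β-galactosidase read-out with CPRG. T. b. rhodesiense: axenic, 3 days, Alamar blue. P. falciparum: 3 days, hypoxanthine incorporation. L. amazonensis: intracellular.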

[2] = Selectivity index, ratio of IC50 for rat L6 cells to IC50 for chloroquine-resistant Plasmodium falciparum K1; assay type: toxicity, cell-based; conditions: read-out: Ratio IC50; summary of the method: as §1
[3] = Selectivity index, ratio of IC50 for rat L6 cells to IC50 for Trypanosoma brucei rhodesiense STIB900 trypomastigotes; assay type: toxicity, cell-based; conditions: read-out: Ratio IC50; summary of the method: as §1
[4] = system: Trypanosoma cruzi; assay: Antiparasitic activity against Trypanosoma cruzi Tulahen LacZ/C4 amastigotes after 4 days by beta-galactosidase reporter gene assay; assay type: functional, organism-based; conditions: Tulahen LacZ/C4, 96 h
Summary of the method: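 Intracellular amastigotes of strain Tulahen LacZ/C4 given serial drug dilutions for 4 days at 37°C. The endpoint is the β-galactosidase reporter, read as a colour change after adding CPRG substrate.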

[5] = system: Plasmodium falciparum; assay: Antiparasitic activity against chloroquine-resistant Plasmodium falciparum K1 after 3 days by [3H]-hypoxanthine incorporation assay; assay type: functional, organism-based
Summary of the method: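 Erythrocytic-stage parasites exposed to serial drug dilutions at 37°C for 3 days; viability read by tritium-labelled hypoxanthine incorporation.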

[6] = system: Trypanosoma brucei rhodesiense; assay: Antiparasitic activity against Trypanosoma brucei rhodesiense STIB900 trypomastigotes after 3 days by Alamar blue assay; assay type: functional, organism-based; conditions: STIB900, 72 h
Summary of the method: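 Axenic trypomastigote bloodstream forms, strain STIB900, exposed to serial drug dilutions for 3 days at 37°C. Viability read by Alamar blue.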

[7] = Selectivity index, ratio of IC50 for rat L6 cells to IC50 for Trypanosoma cruzi Tulahen LacZ/C4 amastigotes; assay type: toxicity, cell-based; conditions: read-out: Ratio IC50; summary of the method: as §1
[8] = system: Plasmodium falciparum; assay: Ratio of pentamidine IC50 to compound IC50 for chloroquine-resistant Plasmodium falciparum K1; assay type: functional
[9] = system: Trypanosoma cruzi; assay: Ratio of benznidazole IC50 to compound IC50 for Trypanosoma cruzi Tulahen LacZ/C4 amastigotes; assay type: functional
[10] = system: L6; assay: Cytotoxicity against rat L6 cells after 3 days by Alamar blue assay; assay type: cell-based; conditions: L6, 72 h
Summary of the method: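 L6 rat myoblast cells cultured with compound for 3 days. Viability measured by Alamar blue.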

[11] = system: Leishmania amazonensis; assay: Antiparasitic activity against Leishmania amazonensis infected in CD-1 mouse macrophages after 72 hrs by spectrophotometric analysis; assay type: functional, organism-based

SMILES	selectivity ratio [1]	selectivity ratio [2]	selectivity ratio [3]	IC50 [4]	IC50 [5]	IC50 [6]	selectivity ratio [7]	Ratio IC50 [8]	Ratio IC50 [9]	IC50 [10]	IC50 [11]
CC(C)Oc1cc(NC(=N)c2ccccn2)ccc1-c1ccc(-c2ccc(NC(=N)c3ccccn3)cc2OC(C)C)o1	34.5	20.1	25	100 nM	149 nM	120 nM	30				
CC(C)Oc1cc(NC(=N)c2ncccn2)ccc1-c1ccc(-c2ccc(NC(=N)c3ncccn3)cc2OC(C)C)o1.Cl	8.29	682	181	200 nM	8.5 nM	32 nM	29	5	9	5800 nM	
CC(C)Oc1cc(NC(=N)c2cnccn2)ccc1-c1ccc(-c2ccc(NC(=N)c3cnccn3)cc2OC(C)C)o1	34.8	> 234	> 16	16000 nM	552 nM	8080 nM	> 8.1			> 129000 nM	
CC(C)Oc1cc(NC(=N)c2cccnn2)ccc1-c1ccc(-c2ccc(NC(=N)c3cccnn3)cc2OC(C)C)o1	1.64	3.09	1.06	1500 nM	582 nM	1700 nM	1.2			1800 nM	
CC(C)Oc1cc(NC(=N)c2ccc(Br)s2)ccc1-c1ccc(-c2ccc(NC(=N)c3ccc(Br)s3)cc2OC(C)C)o1		> 120	> 6.47	> 110000 nM	914 nM	17000 nM				> 110000 nM	
CC(C)Oc1cc(NC(=N)c2cc(Br)cs2)ccc1-c1ccc(-c2ccc(NC(=N)c3cc(Br)cs3)cc2OC(C)C)o1		> 109	> 2.46	> 108000 nM	992 nM	43900 nM				> 108000 nM	
Cc1csc(C(=N)Nc2ccc(-c3ccc(-c4ccc(NC(=N)c5nc(C)cs5)cc4OC(C)C)o3)c(OC(C)C)c2)n1	> 12.2	> 122	> 1.55	> 122000 nM	999 nM	78600 nM				> 122000 nM	> 10000 nM
Cc1nc(C(=N)Nc2ccc(-c3ccc(-c4ccc(NC(=N)c5csc(C)n5)cc4OC(C)C)o3)c(OC(C)C)c2)cs1	27.6	54	6.36	2300 nM	87 nM	740 nM	2.04			4700 nM	
CC(C)Oc1cc(NC(=N)c2csc(N)n2)ccc1-c1ccc(-c2ccc(NC(=N)c3csc(N)n3)cc2OC(C)C)o1	2.18	94.9	10.4	5600 nM	39 nM	357 nM	0.66			3700 nM	
CNc1nc(C(=N)Nc2ccc(-c3ccc(-c4ccc(NC(=N)c5csc(NC)n5)cc4OC(C)C)o3)c(OC(C)C)c2)cs1	2.67	25.8	8.69	2300 nM	31 nM	92 nM	0.35			800 nM	
CC(=O)Nc1nc(C(=N)Nc2ccc(-c3ccc(-c4ccc(NC(=N)c5csc(NC(C)=O)n5)cc4OC(C)C)o3)c(OC(C)C)c2)cs1.Cl	2.73	66.7	50	1600 nM	9 nM	12 nM	0.38	5		600 nM	
CC(=O)N(C)c1nc(C(=N)Nc2ccc(-c3ccc(-c4ccc(NC(=N)c5csc(N(C)C(C)=O)n5)cc4OC(C)C)o3)c(OC(C)C)c2)cs1	0.99	22.6	10.3	3100 nM	35 nM	78 nM	0.26			800 nM	
CC(C)Oc1cc(NC(=N)c2ccc[nH]2)ccc1-c1ccc(-c2ccc(NC(=N)c3ccc[nH]3)cc2OC(C)C)o1	1.11	40	8.69	4100 nM	25 nM	115 nM	0.24			1000 nM	
CC(C)Oc1cc(NC(=N)c2ncc[nH]2)ccc1-c1ccc(-c2ccc(NC(=N)c3ncc[nH]3)cc2OC(C)C)o1	4.32	107	26.7	600 nM	15 nM	60 nM	2.67			1600 nM	
CC(C)Oc1cc(NC(=N)c2cn(C)cn2)ccc1-c1ccc(-c2ccc(NC(=N)c3cn(C)cn3)cc2OC(C)C)o1	1.6	148	74.1	18000 nM	54 nM	108 nM	0.44			8000 nM	
CC(C)Oc1cc(NC(=N)c2ccn(C)n2)ccc1-c1ccc(-c2ccc(NC(=N)c3ccn(C)n3)cc2OC(C)C)o1	1.89	20	3.21	6100 nM	70 nM	436 nM	0.23			1400 nM	
O=C(Cn1ccnc1[N+](=O)[O-])NCc1ccccc1 [BENZNIDAZOLE]				1870 nM			> 80			> 150000 nM	
